Experimental data taken from ChEMBL document CHEMBL1152649, “Synthesis, cytotoxicity and human telomerase inhibition activities of a series of 1,2-heteroannelated anthraquinones and anthra[1,2-d]imidazole-6,11-dione homologues” (2009).

Assays:
[1] = Cytotoxicity against human H1299 cells at 1 uM after 48 hrs by MTT assay; type: functional; settings: NCI-H1299, 48 h
Summary of the method: (§1)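 H1299 non-small cell lung cancer cells were grown in RPMI 1640 with 10% FBS, penicillin and streptomycin at 37 °C under 5% CO2. About 2 × 10³ cells per well were seeded and left 24 h. Compounds were dissolved fresh in DMSO, diluted into complete medium and applied for 48 h. MTT was then added for 4 h at 37 °C, followed by lysis buffer (20% SDS, 50% DMF) for 16 h, and absorbance was read at 550 nm.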

[2] = Cytotoxicity against human H1299 cells at 10 uM after 48 hrs by MTT assay; type: functional; settings: NCI-H1299, 48 h; summary of the method: as §1
[3] = Cytotoxicity against human H1299 cells at 100 uM after 48 hrs by MTT assay; type: functional; settings: NCI-H1299, 48 h; summary of the method: as §1
EKVX = assay: Antiproliferative activity against human EKVX cells assessed as cell growth at 10 uM; type: functional; settings: read-out: Activity
Summary of the method: (§2)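 NCI 60 cell line panel, single-dose screen (10^-5 M) run by the developmental therapeutics program protocol. Results are given as growth percent of treated cells relative to untreated control cells for each line.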

HOP-62 = assay: Antiproliferative activity against human HOP62 cells assessed as cell growth at 10 uM; type: functional; settings: read-out: Activity; summary of the method: as §2
SW-620 = assay: Antiproliferative activity against human SW620 cells assessed as cell growth at 10 uM; type: functional; settings: read-out: Activity
Summary of the method: (§3)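 NCI 60 cell line panel, single dose (10^-5 M), run per the Developmental Therapeutics Program protocol (one dose mean graph). Each result is the growth percentage of treated cells relative to untreated control cells.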

[4] = Antiproliferative activity against human Hs 578T cells assessed as cell growth at 10 uM; type: functional; settings: read-out: Activity; summary of the method: as §2
MDA-MB-435 = assay: Antiproliferative activity against human MDA-MB-435 cells assessed as cell growth at 10 uM; type: functional; settings: read-out: Activity; summary of the method: as §2
NCI/ADR-RES = assay: Antiproliferative activity against human NCI/ADR-RES cells assessed as cell growth at 10 uM; type: functional; settings: read-out: Activity; summary of the method: as §2
T47D = assay: Antiproliferative activity against human T47D cells assessed as cell growth at 10 uM; type: functional; settings: read-out: Activity; summary of the method: as §3
OVCAR-3 = assay: Antiproliferative activity against human OVCAR-3 cells assessed as cell growth at 10 uM; type: functional; settings: read-out: Activity; summary of the method: as §2
OVCAR-4 = assay: Antiproliferative activity against human OVCAR4 cells assessed as cell growth at 10 uM; type: functional; settings: read-out: Activity; summary of the method: as §2
OVCAR-5 = assay: Antiproliferative activity against human OVCAR5 cells assessed as cell growth at 10 uM; type: functional; settings: read-out: Activity; summary of the method: as §2
SK-OV-3 = assay: Antiproliferative activity against human SKOV3 cells assessed as cell growth at 10 uM; type: functional; settings: read-out: Activity; summary of the method: as §2
CCRF-CEM = assay: Antiproliferative activity against human CCRF-CEM cells assessed as cell growth at 10 uM; type: functional; settings: read-out: Activity; summary of the method: as §2
HL-60(TB) = assay: Antiproliferative activity against human HL-60(TB) cells assessed as cell growth at 10 uM; type: functional; settings: read-out: Activity
Summary of the method: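 NCI Developmental Therapeutics Program 60-cell-line one-dose screen at 10^-5 M. Readout is growth percentage of treated cells relative to untreated control cells.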

K562 = assay: Antiproliferative activity against human K562 cells assessed as cell growth at 10 uM; type: functional; settings: read-out: Activity; summary of the method: as §2
MOLT-4 = assay: Antiproliferative activity against human MOLT4 cells assessed as cell growth at 10 uM; type: functional; settings: read-out: Activity; summary of the method: as §2
SR = assay: Antiproliferative activity against human SR cells assessed as cell growth at 10 uM; type: functional; settings: read-out: Activity; summary of the method: as §3
786-0 = assay: Antiproliferative activity against human 786-0 cells assessed as cell growth at 10 uM; type: functional; settings: read-out: Activity; summary of the method: as §2
A498 = assay: Antiproliferative activity against human A498 cells assessed as cell growth at 10 uM; type: functional; settings: read-out: Activity; summary of the method: as §2
CAKI-1 = assay: Antiproliferative activity against human Caki1 cells assessed as cell growth at 10 uM; type: functional; settings: read-out: Activity; summary of the method: as §2
SN12C = assay: Antiproliferative activity against human SN12C cells assessed as cell growth at 10 uM; type: functional; settings: read-out: Activity; summary of the method: as §2
M14 = assay: Antiproliferative activity against human M14 cells assessed as cell growth at 10 uM; type: functional; settings: read-out: Activity; summary of the method: as §2
Malme-3M = assay: Antiproliferative activity against human MALME-3M cells assessed as cell growth at 10 uM; type: functional; settings: read-out: Activity; summary of the method: as §2
SK-MEL-2 = assay: Antiproliferative activity against human SK-MEL-2 cells assessed as cell growth at 10 uM; type: functional; settings: read-out: Activity; summary of the method: as §2
SK-MEL-28 = assay: Antiproliferative activity against human SK-MEL-28 cells assessed as cell growth at 10 uM; type: functional; settings: read-out: Activity; summary of the method: as §2
SK-MEL-5 = assay: Antiproliferative activity against human SK-MEL-5 cells assessed as cell growth at 10 uM; type: functional; settings: read-out: Activity; summary of the method: as §2
UACC-257 = assay: Antiproliferative activity against human UACC257 cells assessed as cell growth at 10 uM; type: functional; settings: read-out: Activity; summary of the method: as §3
UACC-62 = assay: Antiproliferative activity against human UACC62 cells assessed as cell growth at 10 uM; type: functional; settings: read-out: Activity; summary of the method: as §3
DU-145 = assay: Antiproliferative activity against human DU145 cells assessed as cell growth at 10 uM; type: functional; settings: read-out: Activity; summary of the method: as §2
PC-3 = assay: Antiproliferative activity against human PC3 cells assessed as cell growth at 10 uM; type: functional; settings: read-out: Activity; summary of the method: as §2
SF-268 = assay: Antiproliferative activity against human SF268 cells assessed as cell growth at 10 uM; type: functional; settings: read-out: Activity; summary of the method: as §2
SF-295 = assay: Antiproliferative activity against human SF295 cells assessed as cell growth at 10 uM; type: functional; settings: read-out: Activity; summary of the method: as §2
SF-539 = assay: Antiproliferative activity against human SF539 cells assessed as cell growth at 10 uM; type: functional; settings: read-out: Activity; summary of the method: as §2
SNB-19 = assay: Antiproliferative activity against human SNB19 cells assessed as cell growth at 10 uM; type: functional; settings: read-out: Activity; summary of the method: as §2
SNB-75 = assay: Antiproliferative activity against human SNB75 cells assessed as cell growth at 10 uM; type: functional; settings: read-out: Activity; summary of the method: as §3
U-251 = assay: Antiproliferative activity against human U251 cells assessed as cell growth at 10 uM; type: functional; settings: read-out: Activity; summary of the method: as §3
NCI-H226 = assay: Antiproliferative activity against human NCI-H226 cells assessed as cell growth at 10 uM; type: functional; settings: read-out: Activity; summary of the method: as §2
NCI-H23 = assay: Antiproliferative activity against human NCI-H23 cells assessed as cell growth at 10 uM; type: functional; settings: read-out: Activity; summary of the method: as §2
NCI-H522 = assay: Antiproliferative activity against human NCI-H522 cells assessed as cell growth at 10 uM; type: functional; settings: read-out: Activity; summary of the method: as §2
COLO 205 = assay: Antiproliferative activity against human COLO205 cells assessed as cell growth at 10 uM; type: functional; settings: read-out: Activity; summary of the method: as §2
HCT-116 = assay: Antiproliferative activity against human HCT116 cells assessed as cell growth at 10 uM; type: functional; settings: read-out: Activity; summary of the method: as §2
HCT-15 = assay: Antiproliferative activity against human HCT15 cells assessed as cell growth at 10 uM; type: functional; settings: read-out: Activity; summary of the method: as §2
HT-29 = assay: Antiproliferative activity against human HT-29 cells assessed as cell growth at 10 uM; type: functional; settings: read-out: Activity; summary of the method: as §2
[5] = target: Telomerase reverse transcriptase (Homo sapiens) (UniProt O14746); assay: Inhibition of TERT in human H1299 cells assessed as residual transcriptional activity at 1 uM after 24 hrs by SEAP reporter gene assay; values are per cent of control
[6] = target: Telomerase reverse transcriptase (Homo sapiens) (UniProt O14746); assay: Inhibition of TERT in human H1299 cells assessed as residual transcriptional activity at 10 uM after 24 hrs by SEAP reporter gene assay; values are per cent of control

Sequence of Telomerase reverse transcriptase (Homo sapiens) (O14746 whole entry): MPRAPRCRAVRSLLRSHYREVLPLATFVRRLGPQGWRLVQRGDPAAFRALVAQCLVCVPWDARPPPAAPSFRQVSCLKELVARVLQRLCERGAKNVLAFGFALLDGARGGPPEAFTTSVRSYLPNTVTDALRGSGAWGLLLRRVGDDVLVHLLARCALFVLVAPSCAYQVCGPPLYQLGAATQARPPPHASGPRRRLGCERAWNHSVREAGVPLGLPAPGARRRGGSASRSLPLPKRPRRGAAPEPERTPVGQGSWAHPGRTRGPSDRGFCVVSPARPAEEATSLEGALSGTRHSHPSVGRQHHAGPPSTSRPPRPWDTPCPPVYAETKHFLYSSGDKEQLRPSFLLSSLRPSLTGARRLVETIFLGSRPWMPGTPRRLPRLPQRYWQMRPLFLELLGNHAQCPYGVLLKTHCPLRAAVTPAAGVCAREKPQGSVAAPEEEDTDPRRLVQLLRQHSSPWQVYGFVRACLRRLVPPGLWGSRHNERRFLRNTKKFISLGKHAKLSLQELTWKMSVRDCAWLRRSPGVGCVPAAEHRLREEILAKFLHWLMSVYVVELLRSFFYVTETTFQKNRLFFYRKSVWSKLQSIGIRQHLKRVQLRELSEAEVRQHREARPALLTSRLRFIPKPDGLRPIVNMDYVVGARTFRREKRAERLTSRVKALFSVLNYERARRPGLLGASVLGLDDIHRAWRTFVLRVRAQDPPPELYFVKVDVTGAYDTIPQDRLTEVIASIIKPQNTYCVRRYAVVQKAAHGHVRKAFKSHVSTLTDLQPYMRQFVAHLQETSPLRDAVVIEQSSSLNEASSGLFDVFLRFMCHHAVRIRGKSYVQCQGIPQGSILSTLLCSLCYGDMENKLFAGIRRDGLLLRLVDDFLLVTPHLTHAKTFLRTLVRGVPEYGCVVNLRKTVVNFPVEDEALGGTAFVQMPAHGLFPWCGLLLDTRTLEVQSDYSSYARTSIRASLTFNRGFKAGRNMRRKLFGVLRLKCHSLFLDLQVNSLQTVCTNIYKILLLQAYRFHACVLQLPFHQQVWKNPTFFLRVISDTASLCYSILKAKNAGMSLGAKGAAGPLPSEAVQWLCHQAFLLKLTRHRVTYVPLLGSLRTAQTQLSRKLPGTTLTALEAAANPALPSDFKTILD

Compound `CN(C)c1ccc(-c2nc3ccc4c(c3[nH]2)C(=O)c2ccccc2C4=O)cc1` has a viability at 1 µM [1] of 88%, a viability at 10 µM [2] of 62% and a viability at 100 µM [3] of 22%. It also gave a growth at 10 µM (EKVX) of 91.9%, a growth at 10 µM (HOP-62) of 102% and a growth at 10 µM (SW-620) of 103%. The growth at 10 µM [4] was 109%, the growth at 10 µM (MDA-MB-435) was 106% and the growth at 10 µM (NCI/ADR-RES) was 108%. For the same compound, the growth at 10 µM (T47D) was 119%, the growth at 10 µM (OVCAR-3) was 111% and the growth at 10 µM (OVCAR-4) was 98.3%. The growth at 10 µM (OVCAR-5) was 117%, the growth at 10 µM (SK-OV-3) was 202% and the growth at 10 µM (CCRF-CEM) was 63.9%. The growth at 10 µM (HL-60(TB)) was 89.7%, the growth at 10 µM (K562) was 96.1% and the growth at 10 µM (MOLT-4) was 101%. It also gave a growth at 10 µM (SR) of 118%, a growth at 10 µM (786-0) of 109% and a growth at 10 µM (A498) of 86.1%. It also gave a growth at 10 µM (CAKI-1) of 108%, a growth at 10 µM (SN12C) of 94.5% and a growth at 10 µM (M14) of 113%. It also gave a growth at 10 µM (Malme-3M) of 110%, a growth at 10 µM (SK-MEL-2) of 73.2% and a growth at 10 µM (SK-MEL-28) of 96.8%. It also gave a growth at 10 µM (SK-MEL-5) of 93.8%, a growth at 10 µM (UACC-257) of 103% and a growth at 10 µM (UACC-62) of 85.8%. For the same compound, the growth at 10 µM (DU-145) was 99.9%, the growth at 10 µM (PC-3) was 82.4% and the growth at 10 µM (SF-268) was 95.4%. It also gave a growth at 10 µM (SF-295) of 159%, a growth at 10 µM (SF-539) of 111% and a growth at 10 µM (SNB-19) of 127%. The growth at 10 µM (SNB-75) was 93.1%, the growth at 10 µM (U-251) was 102% and the growth at 10 µM (NCI-H226) was 89.3%. It also gave a growth at 10 µM (NCI-H23) of 93.8%, a growth at 10 µM (NCI-H522) of 87.1% and a growth at 10 µM (COLO 205) of 208%. It also gave a growth at 10 µM (HCT-116) of 100%, a growth at 10 µM (HCT-15) of 107% and a growth at 10 µM (HT-29) of 105%. It also gave a residual activity [5] of 92% and a residual activity [6] of 73%.
